# Source: ChEMBL document CHEMBL1135775 (J Med Chem, 2002)
# pIC50, pKi: −log10 of the molar value. Values joined by “and” are separate entries in the source; they are usually repeats but may differ in a detail not shown here. Identical values can stand only once.
# Experiments:
# [1] = Discrimination ratio against NET as ratio of IC50 to that of Ki uptake to NET.; format: functional
# [2] = target: T1, Sodium-dependent serotonin transporter (Homo sapiens, UniProt P31645); assay: Displacement of [125I]- RTI-55 from Serotonin transporter expressed in HEK cells; format: cell-based, HEK293
# Method in brief: (§1)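 Membranes from HEK293 cells expressing hDAT, hSERT or hNET (10–15 μg protein) preincubated 10 min with test compound in Krebs-HEPES pH 7.4. Two or three experiments in duplicate; IC50 converted to Ki by Cheng-Prusoff.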
# [3] = target: T2, Sodium-dependent dopamine transporter (Homo sapiens, UniProt Q01959); assay: Displacement of [125I]- RTI-55 from Dopamine transporter expressed in HEK cells; format: cell-based, HEK293; method in brief: as §1
# [4] = target: T3, Sodium-dependent noradrenaline transporter (Homo sapiens, UniProt P23975); assay: Inhibition of NE uptake in HEK cells expressing human noradrenaline transporter (hNET); format: functional, cell-based, HEK293
# [5] = target: Monoamine transporters; serotonin & dopamine (Homo sapiens) (UniProt P31645+Q01959); assay: Selectivity ratio as ratio of IC50 value against SERT to that of DAT; format: protein assay
# [6] = Discrimination ratio against SERT as ratio of IC50 to that of Ki uptake to SERT.; format: functional
# [7] = Discrimination ratio against DAT as ratio of IC50 to that of Ki uptake to DAT.; format: functional
# [8] = target: T1, Sodium-dependent serotonin transporter; assay: Inhibition of 5-HT uptake in HEK cells expressing human serotonin transporter (hSERT); format: functional, cell-based, HEK293
# Method in brief: (§2)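 Scraped HEK293 cells expressing hSERT or hDAT in Krebs-HEPES, preincubated 10 min at 25 °C with test compound. Uptake started with [3H]serotonin or [3H]dopamine (20 nM final), stopped after 10 min by filtration on PEI-soaked GF/C filters.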
# [9] = target: T2, Sodium-dependent dopamine transporter; assay: Inhibition of dopamine uptake in HEK cells expressing human dopamine transporter (hDAT); format: functional, cell-based, HEK293; method in brief: as §2
# [10] = target: Monoamine transporters; Norepinephrine & dopamine (Homo sapiens) (UniProt Q01959+P23975); assay: Selectivity ratio as ratio of IC50 value against NET to that of DAT; format: protein assay
# [11] = Ratio of the IC50 value of Mazindol to that of the compound.; format: functional
# [12] = target: T3, Sodium-dependent noradrenaline transporter; assay: Displacement of [125I]RTI-55 from human Norepinephrine transporter expressed in HEK cells; format: cell-based, HEK293
# [13] = target: Sodium-dependent dopamine transporter (Rattus norvegicus) (UniProt P23977); assay: Ability to displace [3H]WIN-35428 from Dopamine Transporter of rat striatal membrane at a concentration of 10 E-6 M
# [14] = target: T2, Sodium-dependent dopamine transporter; assay: Ability to block the uptake of […] at the Dopamine transporter of HEK cells expressing cDNA for the human transporter (hDAT); format: functional, cell-based, HEK293
# [15] = target: T3, Sodium-dependent noradrenaline transporter; assay: Ability to displace [125I]- RTI-55 binding at the Norepinephrine transporter site on HEK cells expressing cDNA for the human transporter (hNET); format: cell-based, HEK293
# Method in brief: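 Membranes from HEK293 cells expressing hDAT, hSERT or hNET (10–15 μg protein) preincubated 10 min with test compound in Krebs-HEPES pH 7.4. Then 40–80 pM [125I]RTI-55 added, 90 min at 25 °C, GF/C filtration. […] Two or three experiments in duplicate; IC50 converted to Ki by Cheng-Prusoff.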
# [16] = target: Sodium-dependent dopamine transporter (Rattus norvegicus, UniProt P23977); assay: Ability to displace [3H]WIN-35428 from Dopamine Transporter of rat striatal membrane
# Method in brief: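 Rat striatum (male Sprague-Dawley, 200-225 g) homogenised in ice-cold sucrose phosphate buffer pH 7.4, washed, resuspended at 10 mg/mL. Filtration on PEI-soaked GF/B filters, scintillation counting. Four experiments in triplicate.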
# Chain of Sodium-dependent dopamine transporter (Rattus norvegicus, UniProt P23977) (P23977 whole entry): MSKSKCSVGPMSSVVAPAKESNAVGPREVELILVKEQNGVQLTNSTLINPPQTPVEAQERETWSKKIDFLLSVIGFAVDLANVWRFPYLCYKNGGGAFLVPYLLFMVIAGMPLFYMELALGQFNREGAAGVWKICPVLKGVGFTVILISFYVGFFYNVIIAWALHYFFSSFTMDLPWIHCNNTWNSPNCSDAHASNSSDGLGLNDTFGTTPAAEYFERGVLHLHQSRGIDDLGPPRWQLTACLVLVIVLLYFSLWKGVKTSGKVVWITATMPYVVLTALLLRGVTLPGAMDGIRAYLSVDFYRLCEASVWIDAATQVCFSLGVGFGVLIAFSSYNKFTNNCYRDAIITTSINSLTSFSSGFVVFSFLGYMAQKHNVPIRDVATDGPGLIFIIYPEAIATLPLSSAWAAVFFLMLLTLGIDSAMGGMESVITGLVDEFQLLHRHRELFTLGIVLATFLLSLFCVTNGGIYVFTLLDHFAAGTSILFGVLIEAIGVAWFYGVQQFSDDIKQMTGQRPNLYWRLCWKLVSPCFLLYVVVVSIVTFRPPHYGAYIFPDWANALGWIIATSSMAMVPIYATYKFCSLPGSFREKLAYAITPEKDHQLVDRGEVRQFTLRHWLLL
# T3 sequence (P23975 whole entry): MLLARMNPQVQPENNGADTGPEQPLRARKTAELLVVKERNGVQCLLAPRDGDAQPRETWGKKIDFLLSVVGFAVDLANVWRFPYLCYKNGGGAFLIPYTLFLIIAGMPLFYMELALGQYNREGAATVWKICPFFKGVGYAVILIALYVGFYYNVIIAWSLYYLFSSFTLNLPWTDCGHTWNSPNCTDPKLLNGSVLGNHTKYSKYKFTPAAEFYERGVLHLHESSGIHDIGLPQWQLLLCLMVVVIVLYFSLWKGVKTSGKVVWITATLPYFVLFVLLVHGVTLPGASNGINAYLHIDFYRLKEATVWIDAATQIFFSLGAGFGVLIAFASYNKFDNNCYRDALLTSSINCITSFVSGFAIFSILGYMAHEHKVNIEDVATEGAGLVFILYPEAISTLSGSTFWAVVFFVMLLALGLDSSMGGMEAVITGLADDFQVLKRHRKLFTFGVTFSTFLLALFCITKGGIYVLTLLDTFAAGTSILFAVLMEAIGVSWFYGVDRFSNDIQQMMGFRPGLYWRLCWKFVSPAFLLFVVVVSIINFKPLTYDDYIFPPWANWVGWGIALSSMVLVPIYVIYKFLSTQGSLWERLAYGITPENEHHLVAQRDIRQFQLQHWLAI
# Chain of Monoamine transporters; Norepinephrine & dopamine (Homo sapiens) (P23975 whole entry, looked up): as the sequence (P23975 whole entry) above
# Chain of Monoamine transporters; Norepinephrine & dopamine (Homo sapiens) (Q01959 whole entry, looked up): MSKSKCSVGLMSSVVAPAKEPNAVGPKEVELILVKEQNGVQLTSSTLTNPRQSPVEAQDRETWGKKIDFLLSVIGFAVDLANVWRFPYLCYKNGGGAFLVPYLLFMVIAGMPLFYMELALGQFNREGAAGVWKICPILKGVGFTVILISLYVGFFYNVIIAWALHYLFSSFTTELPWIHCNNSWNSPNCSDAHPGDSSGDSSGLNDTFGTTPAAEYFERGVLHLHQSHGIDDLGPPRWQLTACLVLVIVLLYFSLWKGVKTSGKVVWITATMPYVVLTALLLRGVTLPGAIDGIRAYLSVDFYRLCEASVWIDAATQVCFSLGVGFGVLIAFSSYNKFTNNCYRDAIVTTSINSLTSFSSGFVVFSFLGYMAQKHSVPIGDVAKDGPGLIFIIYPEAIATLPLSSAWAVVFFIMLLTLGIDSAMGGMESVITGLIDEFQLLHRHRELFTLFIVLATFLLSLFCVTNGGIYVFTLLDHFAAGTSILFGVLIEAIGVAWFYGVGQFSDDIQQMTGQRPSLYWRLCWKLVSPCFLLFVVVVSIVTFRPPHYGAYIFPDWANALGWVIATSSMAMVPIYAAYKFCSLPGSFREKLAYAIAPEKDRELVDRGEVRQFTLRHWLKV
# T1 sequence (P31645 whole entry): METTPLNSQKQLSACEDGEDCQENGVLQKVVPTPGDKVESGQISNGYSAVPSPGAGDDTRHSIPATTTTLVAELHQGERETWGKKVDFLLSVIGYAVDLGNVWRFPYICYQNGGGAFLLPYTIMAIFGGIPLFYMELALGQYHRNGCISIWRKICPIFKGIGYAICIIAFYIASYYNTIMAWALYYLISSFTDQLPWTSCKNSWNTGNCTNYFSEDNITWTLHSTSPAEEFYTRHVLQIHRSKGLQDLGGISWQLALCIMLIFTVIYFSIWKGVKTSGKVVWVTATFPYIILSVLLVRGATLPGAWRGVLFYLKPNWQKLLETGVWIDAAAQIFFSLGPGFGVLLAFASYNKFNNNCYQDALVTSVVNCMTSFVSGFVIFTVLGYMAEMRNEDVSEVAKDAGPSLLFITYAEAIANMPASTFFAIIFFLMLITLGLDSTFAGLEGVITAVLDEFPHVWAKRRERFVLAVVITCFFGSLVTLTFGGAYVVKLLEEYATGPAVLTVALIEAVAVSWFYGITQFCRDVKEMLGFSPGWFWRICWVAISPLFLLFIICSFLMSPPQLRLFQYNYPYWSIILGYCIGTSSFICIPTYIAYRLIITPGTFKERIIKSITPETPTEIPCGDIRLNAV
# Chain of Monoamine transporters; serotonin & dopamine (Homo sapiens) (P31645 whole entry, looked up): as the sequence (P31645 whole entry) above
# Chain of Monoamine transporters; serotonin & dopamine (Homo sapiens) (Q01959 whole entry, looked up): as the sequence (Q01959 whole entry, looked up) above
# T2 sequence (Q01959 whole entry): as the sequence (Q01959 whole entry, looked up) above
# Chain of Sodium-dependent dopamine transporter (Rattus norvegicus) (P23977 whole entry): as the sequence (P23977 whole entry) above
smiles,measurement,setting,value
OC1(c2ccc(Cl)cc2)c2cc(Cl)c(Cl)cc2C2=NCCN21 (stereo not given),Ratio,[1],0.3
same,pKi,[2],5.87
same,pKi,[3],8.98
same,pIC50,[4],8.00
same,Ratio,[5],1280
same,Ratio,[6],0.3
same,Ratio,[7],5.7
same,pIC50,[8],6.35
same,pIC50,[9],8.22
same,Ratio,[10],38
same,Ratio,[11],0.6
same,pKi,[12],7.40
Cc1ccc(C2(O)c3ccccc3C3=NCCN32)cc1 (stereo not given),Ratio,[11],0.1
OC1(c2ccc(-c3ccccc3)cc2)c2ccccc2C2=NCCN21 (stereo not given),inhibition,[13],14.1%
same,Ratio,[11],< 0.002
Oc1ccc(C2(O)c3ccccc3C3=NCCCN32)cc1 (stereo not given),Ratio,[1],0.005
same,pKi,[2],7.11
same,pKi,[3],7.06
same,pIC50,[4],8.72
same,Ratio,[5],0.9
same,Ratio,[6],0.8
same,Ratio,[7],0.7
same,pIC50,[8],7.22
same,pIC50,[9],7.23
same,Ratio,[10],4.4
same,Ratio,[11],2.4
same,pKi,[12],6.42
COc1ccc(C2(O)c3ccccc3C3=NCCN32)cc1OC (stereo not given),Ratio,[11],0.001
OC1(c2ccc(C(F)(F)F)cc2)c2ccccc2C2=NCCN21 (stereo not given),Ratio,[11],0.03
COc1cccc2c1C1=NCCN1C2(O)c1ccc(Cl)cc1 (stereo not given),Ratio,[1],0.7
same,pKi,[2],6.06
same,pKi,[3],8.54
same,pIC50,[4],8.33
same,Ratio,[5],300
same,Ratio,[6],0.3
same,Ratio,[7],14.5
same,pIC50,[8],6.55
same,pIC50,[9],7.38
same,Ratio,[10],2.3
same,Ratio,[11],9
same,pKi,[12],8.17
Cc1cc(C)c2c(c1)C1=NCCN1C2(O)c1ccc(Cl)cc1 (stereo not given),Ratio,[11],0.6
OC1(c2ccc(Cl)cc2)c2cccc(F)c2C2=NCCN21 (stereo not given),Ratio,[1],5.6
same,pKi,[2],7.42
same,pKi,[3],7.64
same,pIC50,[4],8.30
same,Ratio,[5],1.65
same,Ratio,[6],3.4
same,Ratio,[7],4
same,pIC50,[8],6.89
same,pIC50,[9],7.04
same,Ratio,[10],0.04
same,Ratio,[11],3.5
same,pKi,[12],9.05
OC1(c2ccc(Cl)cc2)c2cccc(-c3ccccc3)c2C2=NCCN21 (stereo not given),Ratio,[11],0.1
OC1(c2ccc(OCc3ccccc3)cc2)c2ccccc2C2=NCCCN21 (stereo not given),Ratio,[11],0.1
OC1(c2cccnc2)c2ccccc2C2=NCCN21 (stereo not given),Ratio,[11],0.013
OC1(c2ccccc2)c2ccccc2C2=NCCN21 (stereo not given),Ratio,[1],0.03
same,pKi,[2],5.75
same,pKi,[3],5.97
same,pIC50,[4],8.55
same,Ratio,[5],1.6
same,Ratio,[6],1.2
same,Ratio,[7],0.7
same,pIC50,[8],5.67
same,pIC50,[9],6.14
same,Ratio,[10],0.1
same,Ratio,[11],0.1
same,pKi,[12],7.00
CC1(c2ccc(Cl)cc2)c2ccccc2C2=NCCCN21 (stereo not given),Ratio,[11],0.3
OC1(c2ccccc2)c2c(Cl)cccc2C2=NCCN21 (stereo not given),Ratio,[11],0.1
OC1(c2ccccc2)c2cc(Cl)ccc2C2=NCCN21 (stereo not given),Ratio,[11],0.1
OC1(c2ccc(Cl)cc2)c2ccccc2C2=NCCN21 (stereo not given) [MAZINDOL],pIC50,[4],8.31
same,pIC50,[8],7.03
OC1(c2ccc3c(c2)OCCO3)c2ccccc2C2=NCCN21 (stereo not given),Ratio,[11],0.03
CN(C)Cc1ccc(C2(O)c3ccccc3C3=NCCN32)cc1 (stereo not given),Ratio,[11],0.003
COC(=O)c1ccc(C2(O)c3ccccc3C3=NCCN32)cc1 (stereo not given),Ratio,[11],0.002
OC1(c2ccc3c(c2)OCO3)c2ccccc2C2=NCCCN21 (stereo not given),Ratio,[1],0.07
same,pKi,[2],7.59
same,pKi,[3],8.59
same,pIC50,[14],8.66
same,pKi,[15],8.06
same,pIC50,[4],9.21
same,Ratio,[5],10
same,Ratio,[6],3.2
same,Ratio,[7],0.8
same,pIC50,[8],7.08
same,Ratio,[10],3.5
same,pIC50,[16],8.71
Clc1ccc(C2c3ccccc3C3=NCCN32)cc1 (stereo not given),pKi,[2],7.59
same,pKi,[3],7.64
same,pIC50,[4],8.16
same,pIC50,[8],7.82
same,pIC50,[9],8.22
same,Ratio,[11],1.4
same,pKi,[12],6.77
OC1(c2cccc(C(F)(F)F)c2)c2ccccc2C2=NCCN21 (stereo not given),Ratio,[11],0.04
COc1cc(C2(O)c3ccccc3C3=NCCN32)cc(OC)c1OC (stereo not given),Ratio,[11],< 0.002
OC1(c2ccccn2)c2ccccc2C2=NCCN21 (stereo not given),Ratio,[11],< 0.002
COC1(c2ccc(Cl)cc2)c2ccccc2C2=NCCN21 (stereo not given),Ratio,[11],0.008
same,pIC50,[16],6.00
C=CCOc1ccc(C2(O)c3ccccc3C3=NCCCN32)cc1 (stereo not given),Ratio,[11],0.1
OC1(c2ccncc2)c2ccccc2C2=NCCN21 (stereo not given),Ratio,[11],0.1
OC1(c2ccc(Cl)cc2)c2c(ccc3c2OCO3)C2=NCCN21 (stereo not given),Ratio,[11],0.1
OC1(c2ccc3c(c2)OCO3)c2ccccc2C2=NCCN21 (stereo not given),Ratio,[11],0.4
COc1cccc2c1C(O)(c1ccc(Cl)cc1)N1CCN=C21 (stereo not given),Ratio,[1],0.07
same,pKi,[2],5.70
same,pKi,[3],7.99
same,pIC50,[4],8.76
same,Ratio,[5],193
same,Ratio,[6],1.8
same,Ratio,[7],5.8
same,pIC50,[8],5.44
same,pIC50,[9],7.22
same,Ratio,[10],2.2
same,Ratio,[11],0.6
same,pKi,[12],7.64
OC1(c2ccc(Cl)cc2)c2ccccc2C2=NCCCN21 (stereo not given),Ratio,[1],2.2
same,pIC50,[4],8.31
same,Ratio,[5],23
same,Ratio,[6],1.4
same,Ratio,[7],2.2
same,pIC50,[8],7.28
same,pIC50,[9],8.43
same,Ratio,[10],10.6
same,Ratio,[11],8.1 and 10.1
C=CCOc1cccc(C2(O)c3ccccc3C3=NCCCN32)c1 (stereo not given),Ratio,[11],0.2
same,pIC50,[16],6.66
COc1ccc(C2(O)c3ccccc3C3=NCCCN32)cc1OC (stereo not given),Ratio,[11],0.1
COc1ccc2c(c1)C(O)(c1ccc(Cl)cc1)N1CCN=C21 (stereo not given),Ratio,[1],0.06
same,pKi,[2],5.99
same,pKi,[3],8.22
same,pIC50,[4],8.84
same,Ratio,[5],172
same,Ratio,[6],1.9
same,Ratio,[7],2.8
same,pIC50,[8],5.71
same,pIC50,[9],7.78
same,Ratio,[10],3.9
same,Ratio,[11],3.2
same,pKi,[12],7.64
COc1ccc(C2(O)c3ccccc3C3=NCCCN32)cc1 (stereo not given),Ratio,[1],0.05
same,pKi,[2],7.25
same,pKi,[3],7.44
same,pIC50,[4],8.39
same,Ratio,[5],1.5
same,Ratio,[6],1.7
same,Ratio,[7],0.8
same,pIC50,[8],7.03
same,pIC50,[9],7.52
same,Ratio,[10],2.3
same,Ratio,[11],3.2
same,pKi,[12],7.08
COCC1(c2ccc(Cl)cc2)c2ccccc2C2=NCCCN21 (stereo not given),Ratio,[11],< 0.002
COc1ccc(C2(O)c3ccccc3C3=NCCN32)cc1 (stereo not given),Ratio,[11],0.4
